Compounds with a hit are over-represented: about 3.3% of the library has one in this group of screens.
STAT3 act: increases IL-6 driven STAT3 reporter signal; activation (% of control), % at 5.6 µM; 190,000 tested, 0.91% active; AID 871; U3A cells, IL-6 STAT3-luciferase reporter, luminescence; 100% = signal with IL-6 EC80 alone;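 active = activation above the screen-wide mean of compound activation plus 3 SD, cut at about 130% in these data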;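 note: 0% = background luminescence of wells with medium and substrate only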
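Material: STAT1-lacking human U3A cells, STAT3 luciferase reporter | Benchmarks: IL-6-only wells as 100% reference | Probe or stimulus: IL-6 (33 ng/mL) | Timing: Compound 1 h, then IL-6 6 h at 37 °C | Detection: Luminescence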
AHR act: activators of human aryl hydrocarbon receptor; activation, % at 5 µM; 320,000 tested, 2.5% active; AID 2796; AHR-responsive luciferase reporter cells, luminescence; in the data active = activation above about 47%;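 note: 0% = vehicle wells and 100% = reference agonist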
ABCB6 inh 2: inhibitors of human ABC transporter ABCB6; Q9NP58; K562-ABCB6 porphyrin accumulation, flow cytometry, 1 h; stronger effect = lower value; fluorescence ratio to DMSO, % at 10 µM; 360,000 tested, 0.19% active;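 active = fluorescence ratio to DMSO below 75%, the collection mean minus 3 SD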;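 note: signal is porphyrin accumulated inside mitochondria; 100% equals median channel fluorescence of DMSO control wells; lower ratio means ABCB6 inhibition with less porphyrin fluorescence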
Target sequence (Q9NP58 whole entry, looked up): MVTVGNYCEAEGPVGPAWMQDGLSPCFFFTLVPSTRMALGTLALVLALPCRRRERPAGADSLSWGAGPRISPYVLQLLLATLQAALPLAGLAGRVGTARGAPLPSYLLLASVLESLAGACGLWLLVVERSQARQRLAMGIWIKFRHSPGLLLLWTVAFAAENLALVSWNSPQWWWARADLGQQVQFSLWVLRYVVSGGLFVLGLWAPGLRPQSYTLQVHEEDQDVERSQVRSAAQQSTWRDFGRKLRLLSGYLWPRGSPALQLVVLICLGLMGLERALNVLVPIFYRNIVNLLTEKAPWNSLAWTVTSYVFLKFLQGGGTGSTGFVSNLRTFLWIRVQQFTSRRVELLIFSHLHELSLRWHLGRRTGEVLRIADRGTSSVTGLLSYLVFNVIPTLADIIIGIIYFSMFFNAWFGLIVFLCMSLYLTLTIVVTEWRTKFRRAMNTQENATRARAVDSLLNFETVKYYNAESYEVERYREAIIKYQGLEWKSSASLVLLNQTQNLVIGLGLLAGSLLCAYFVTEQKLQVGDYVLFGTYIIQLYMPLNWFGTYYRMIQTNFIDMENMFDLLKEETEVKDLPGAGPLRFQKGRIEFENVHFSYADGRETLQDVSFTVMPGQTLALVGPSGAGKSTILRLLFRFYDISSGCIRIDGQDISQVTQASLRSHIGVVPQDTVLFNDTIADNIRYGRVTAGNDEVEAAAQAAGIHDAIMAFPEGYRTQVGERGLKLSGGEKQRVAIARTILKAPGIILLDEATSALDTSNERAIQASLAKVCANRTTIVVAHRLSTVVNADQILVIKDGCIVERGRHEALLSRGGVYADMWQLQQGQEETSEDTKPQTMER
GAA850 FXN act: frataxin GAA850 promoter activation; activation, % at 6 µM; HEK293 lucGAA850 FXN promoter luciferase reporter, 24 h; percent of 10 µM SAHA response; 360,000 tested, 0.56% active;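 active = activation above the average of all compounds screened plus 3 SD, cutoff fixed separately per campaign, cut at about 7.5% in these data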;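 note: 0% = DMSO wells and 100% = 10 µM SAHA wells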
Numbers without * were called inactive; . = no result shown.

SMILES	STAT3 act	AHR act	ABCB6 inh 2	GAA850 FXN act
O=C(/C=C/c1cccs1)c1cc(Br)ccc1OC(=O)N1CCOCC1	100	53*	115	-5
COc1ccc(CCN(C)C(=O)c2cc(-c3ccc(C)cc3)nc3ccccc23)cc1OC	.	7	88	4
COc1ccc(C(=O)C[n+]2cc(Br)cc3ccccc32)cc1[N+](=O)[O-]	.	71*	125	3
COc1ccc([N+](=O)[O-])cc1C(=O)NCCOc1ccc(Cl)cc1	.	-2	98	0
CCc1ccc(Nc2nc(N)nc(CSc3nnnn3-c3ccccc3)n2)cc1	114	50*	99	1
CN(c1ccc(OCC(=O)OCC(=O)Nc2ccc([N+](=O)[O-])cc2)cc1)S(=O)(=O)c1cccs1	.	.	95	-1
O=C1OCCC1Sc1ncnc2sccc12 (stereo not given)	105	6	95	0
Cc1sc2nc(CN(Cc3cccs3)C(=O)NC3CCCCC3)[nH]c(=O)c2c1C	97	65*	107	-2
CCCCOc1ccc(-c2nc(/C=N/c3nccs3)c(O)o2)cc1	104	1	94	1
CNc1ncc(C(=O)c2ccc(-c3ccccc3)cc2)s1	.	14	90	-1
COc1ccc(/C=N/NC(=O)c2cccnc2)cc1CSc1nc2ccccc2s1	106	54*	97	-4
CC(C)Oc1ccc(C(=O)Nc2ccc(NC(=O)c3ccco3)c(Cl)c2)cc1	87	-3	100	-1
O=C(/C=C/c1ccc(O)cc1)c1ccc(O)cc1O	114	66*	97	1
CCC(CC)C(=O)Nc1cc(C)c2c(=O)oc3ccccc3c2n1	.	50*	99	0
O=C(Cn1nc(-c2ccccc2)ccc1=O)NCc1ccc2c(c1)OCO2	102	68*	105	-1
Cc1ccnc(NC(=O)c2cccc(S(=O)(=O)Nc3ccc(C)cc3C)c2)c1	.	61*	94	0
CCOc1ccccc1NC(=O)c1oc2ccccc2c1NC(=O)C1CC1	.	39	94	0
O=C(Nc1ccc(F)cc1)c1cc2ccccc2o1	.	72*	95	5
Clc1ccc(/C=N/NC2=Nc3cccc4cccc2c34)cc1	119	27	115	5
Brc1nc(-c2ccccc2)nc(-c2ccccc2)c1Br	.	1	97	0
NCCNC(=O)c1c(O)c2cccc3c2n(c1=O)CCC3	.	.	102	-1
Cc1nn(-c2ccccc2)c(N)c1N=Nc1ccc2ccccc2c1	107	155*	103	5
Cc1cccc(-c2c3c(=O)n(C)c(=O)n(C)c3c3cccnn23)c1	104	60*	95	1
CCN1C(=O)S/C(=C/c2ccc(Sc3nc4ccccc4[nH]3)o2)C1=O	104	3	97	0
c1ccc2c(c1)-c1cccc3c1c-2cc1ccccc13	.	102*	.	.
SMILES	STAT3 act	AHR act	ABCB6 inh 2	GAA850 FXN act
CCN(CC)C(=O)c1cc2c(=O)n3cccc(C)c3nc2s1	.	47*	97	2
COc1ccc(C(=O)Nc2ccccc2C(=O)Nc2cccnc2)cc1	.	44	98	6
Cc1cccc([C@@H](NC(=O)OC(C)(C)C)C(=O)OC(C)(C)C)c1	.	0	68*	-1
O=C(OCC(=O)N1CCOCC1)c1c(Cl)ccc(Cl)c1Cl	88	48*	103	3
O=c1[nH]c(NC2CCCCC2)c([N+](=O)[O-])c(=O)[nH]1	106	1	102	2
COc1ccc(C(=O)Nc2cc(OC)c(Cl)cc2Cl)cc1	122	50*	99	2
O=S(=O)(Nc1ccccn1)c1cnc(Cl)c(Br)c1	106	0	92	1
O=C(Nc1nnc(C2CCCO2)s1)c1cccs1 (stereo not given)	105	48*	98	0
Cn1cccc1/C=N/NC(=O)c1cccc(OC(F)(F)C(F)F)c1	90	1	99	7
CC(c1ccccc1)N1CCc2[nH]c(=S)[nH]c(=O)c2C1 (stereo not given)	105	4	101	1
CC1=Nc2cc(C(=O)NCC3CCCO3)ccc2Sc2ccc(C)cc21 (stereo not given)	.	1	100	-3
CCc1ccc2oc(-c3ccc(OC)cc3)cc(=Nc3c(C)n(C)n(-c4ccccc4)c3=O)c2c1	102	57*	90	0
CCn1c(COc2ccc3c(c2)CCCC3)nnc1SCC(=O)Nc1ccc(C(=O)OC)cc1	82	-2	98	3
CCOc1ccccc1NC(=O)n1ncc2c(C)cccc21	.	48*	99	0
COc1cc(C(=O)CSc2nccn2C)cc(OC)c1OC	.	47*	95	0
COc1cc(O)c(C(CC(=O)N2CCCC2)c2ccc(N(C)C)cc2)c(OC)c1 (stereo not given)	.	2	99	-3
Cc1ccc(NCC(=O)N/N=C/c2ccncc2)cc1	101	64*	95	0
NC(=S)N/N=C\c1c(OCc2ccccc2Cl)ccc2ccccc12	88	70*	94	-2
COc1cc(OC)c(/C=C2\C(=O)Nc3ccccc32)c(OC)c1	.	79*	.	.
CCC1CCCCN1CCCNC(=O)CC1Oc2ccc(C)cc2NC1=O (stereo not given)	103	0	106	0
CC1(Cc2cc(Cl)ccc2C(F)(F)F)C(=O)Nc2ccc(S(=O)(=O)NC3CCCCC3)cc21 (stereo not given)	.	.	96	0
COC(=O)c1ccc(/C=N/Nc2nc(-c3ccccc3)cs2)cc1	104	50*	97	1
O=C(Cc1cccs1)NCCSc1c(-c2ccc(Cl)cc2)[nH]c2ccccc12	129	51*	96	0
CCn1c(=O)c(C(=O)NNC(=O)c2ccccc2F)c(O)c2ccccc21	.	7	92	0
Cc1cc(C)c(OCC(=O)OCC(=O)N2CCc3ccccc3C2)c(C)c1	.	-1	101	2
SMILES	STAT3 act	AHR act	ABCB6 inh 2	GAA850 FXN act
O=C(Nc1ccccc1N1CCCC1)c1ccc(Cl)cc1Cl	98	39	101	2
O=C1/C(=C\c2ccco2)CCC/C1=C\c1ccco1	104	9	107	13*
O=C(Nc1ccccc1N1CCOCC1)c1ccc(Cl)nc1	118	60*	98	2
CC(=O)Nc1ccc2c(=O)n(-c3ccccc3)sc2c1	.	.	101	-2
CS(=O)(=O)c1ccc(NC(=O)c2cccc(-n3cnnn3)c2)cc1	.	4	86	-1
COc1ccccc1C(=O)Nc1ccc(Oc2ncnc3sc(-c4ccccc4)cc23)cc1	96	80*	97	1
N#CC(C#N)=C/C(C#N)=C(/N)N1CCN(c2ccc(Cl)cc2)CC1	89	-12	94	3
O=C(NNC(=S)NC(=O)c1ccc(Br)cc1)c1cccc([N+](=O)[O-])c1	.	53*	92	1
c1ccc(-c2nc(-c3ccccn3)no2)cc1	20	11	95	-5
COc1ccc(N=c2oc3cc(O)ccc3cc2C(=O)NCC2CCCO2)cc1 (stereo not given)	70	-6	98	-2
Cc1nn(-c2ccc(Cl)cc2)c(=O)c2ccccc12	134*	54*	98	7
